Test results published in the EternaBench riboswitch data.

Test system: MS2 coat protein
Experiment: apparent Kd, MS2 coat protein; higher = weaker binding; RNA-MaP array; tryptophan 2.4 mM where present
How it was run: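 The apparent Kd is reported as the median of filtered per-cluster binding-curve fits. To get these curves, designs transcribed by stalled E. coli RNA polymerase on Illumina sequencing-chip clusters were titrated with SNAP-549-labelled MS2 coat protein from 0.7 or 1.5 nM, doubling to 3 µM. Titrations were run without and then with constant ligand in 100 mM Tris-HCl pH 7.5, 80 mM KCl, 4 mM MgCl2, BSA, DTT, yeast tRNA and Tween-20, and green signal was normalised to red-channel RNA signal and control-cluster median Fmax.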

[1] = designed as: ON switch for tryptophan, no ligand
[2] = ligand present: tryptophan, designed as: ON switch for tryptophan
[3] = designed as: OFF switch for tryptophan, no ligand
[4] = ligand present: tryptophan, designed as: OFF switch for tryptophan

Row | Sequence | apparent Kd [1] [nM] | apparent Kd [2] [nM] | apparent Kd [3] [nM] | apparent Kd [4] [nM]
1 | CGCGCGACAUGAGGAUCACCCAUGUUCCCUCGAGGACCGGUACGGCCGCCACUCGAGGACAUGAGCAUCAGCCAUGUACCGGUCA | 51.6 | 131 |  | 
2 | CUAUAAGUACCGGUCCUCAGAUCCUCAUGACGAGGACCGGUACGGCCGCCACUCGAAACAUGAGGAUCACCCAUGUAAUAAUAUU |  |  | 20.2 | 19.3
3 | GAUAUACGUGCGGCCGCCACUGAGUGGCGGGCGUGUCGAGUUACAUGAGGAUCACCCAUGUCACUCAGGACCGGGCACGGAAUUU |  |  | 9.98 | 11.4
4 | GCAUCCUAGUCGGCCGCCACUGGUAUGAACACCUUCACCCGUGUGCACAUGAGGAUCACCCAUGUUAGGACCGGGACUAGGAUGC | 9.03 | 9.3 |  | 
5 | GCUGCAGCUACGGCCGCCACUGUUACGUGAGACAUGAGGAUCACCCAUGUUGAUGUUUUACGGUAUAGGACCGGGUAGUUGUAGU |  |  | 9.7 | 13.4
6 | GGCAAAAGGUCGGCCGCCACUGUAGGAUGUGUUCUUUCACAUGAGGAUCACCCAUGUUGUUAUUAUAGGACCGGGAUUUUAGGAC |  |  | 21.8 | 21.1
7 | GGCUAUACUACGGCCGCCACUGAACAUGAGGAUCACCCAUGUAAUGUUCAGAUUUUUUUUUUUUACAGGACCGGGUAGAAUUGCC | 195 | 104 |  | 
8 | GGGUGGUAGGCGGCCGCCACUGAUUUUCAUUCCUGGAUGACAUGAGGAUCACCCAUGUUUACGGGCAGGACCGGGCCUGCUGUGG | 57.3 | 46.5 |  | 
9 | GGUGGACUUUCGGCCGCCACUGAGAGAGUCGUGUGAACAUGAGGAUCACCCAUGUAAUAUAUAUACAGGACCGGGAGGGUUGUCC |  |  | 15.9 | 15.9
10 | GUUAUUAGAAAACUAAUAACAGUGGGUGAACGAGGACCGGUACGGCCGCCACUCGGACAUGAGGAUCACCCAUGUCCAUGUGAAA |  |  | 15.4 | 32.7
11 | UAAACUACACAUGAGGAUCACCCAUGUGGCCGAGGACCGGUACGGCCGCCACUCGUGUGUUAAUAAUAGAACUGCAAGGUUCUGU | 183 | 75.2 |  | 
12 | UAACAUGAGGAUCACCCAUGUUUAGAAGAACGAGGACCGGUACGGCCGCCACUCGAAAAGUGGAAGAAAAGAGGGAUAGAAUGAU | 12.2 | 12.6 |  | 
13 | UAAUAAGUACCGGUCCUCAGAUCCUCAUGACGAGGACCGGUACGGCCGCCACUCGAAACAUGAGGAUCACCCAUGUAAUAAUAAC |  |  | 27.4 | 19.4
14 | UAAUGCAGGUCGGCCGCCACUACACACAUGAGGAUCACCCAUGUAGUUACUGGGUGAAGUGGCAGUAGGACCGGGACCUGCAUAC | 372 | 470 |  | 
15 | UCGUUGAAGUCGGCCGCCACUGAACUCAUGUUCAACAUGAGGAUCACCCAUGUACCUUAUUUUAACAGGACCGGGACUUUGACGA |  |  | 167 | 156
16 | UUAAUUAUUGAAUCGUAUUGGUAUUAAGAACGAGGACCGGUACGGCCGCCACUCGUGAUAUACAUGAGGAUCACCCAUGUUAGCA | 14.8 | 14 |  | 
